ChEMBL document CHEMBL1137291, “p38 MAP kinase inhibitors. Part 5: discovery of an orally bio-available and highly efficacious compound based on the 7-amino-naphthyridone scaffold” (Bioorg Med Chem Lett, 2006)
pIC50: −log10 of the molar value.

How the values were obtained:
[1] = Oral bioavailability in rat; format: ADME, organism-based; details: in vivo
Method in brief: (§1)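 Sprague-Dawley rats (male where specified) were dosed orally at 1 mpk, in one case as a 0.5% methylcellulose suspension. Plasma exposure was followed to give oral bioavailability, AUC, C_max and half-life.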

Rattus norvegicus [2] = assay: Inhibition of TNFalpha production in rat LPS challenge model at 3 mg/kg, po after 16 hrs; format: functional
[3] = Cmax in rat; format: ADME, organism-based; details: in vivo; method in brief: as §1
Rattus norvegicus [4] = assay: Inhibition of TNFalpha production in rat LPS challenge model at 3 mg/kg, po after 6 hrs; format: functional
THP-1 = assay: Inhibition of TNFalpha release from LPS-stimulated human monocyte THP1 cells; format: functional, cell-based
[5] = Half life in rat; format: ADME, organism-based; details: in vivo; method in brief: as §1
Rattus norvegicus [6] = assay: Inhibition of TNFalpha production in rat LPS challenge model at 3 mg/kg, po after 24 hrs; format: functional
Blood = assay: Inhibition of LPS-stimulated TNFalpha release in human whole blood; format: functional, tissue-based
[7] = Cmax in Sprague-Dawley rat at 1 mg/kg, po; format: ADME, organism-based; parameters: dose 1 mg/kg, route oral; details: in vivo; method in brief: as §1
[8] = Bioavailability in Sprague-Dawley rat at 1 mg/kg, po; format: ADME, organism-based; details: in vivo; method in brief: as §1
[9] = Half life in Sprague-Dawley rat at 1 mg/kg, po; format: ADME, organism-based; parameters: dose 1 mg/kg, route oral; details: in vivo; method in brief: as §1
Rattus norvegicus [10] = assay: Inhibition of paw swelling in AIA Lewis rat at 1 mg/kg, po after 21 days; format: functional; details: 504 h
Method in brief: (§2)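 Seven-week-old female Lewis rats had adjuvant injected into the left hind paw on day 0. Disease developed over 12 days, then rats were dosed orally at 0.1, 0.3, 1 or 3 mpk once daily for ten days. On days 0, 12 and 21 they were weighed, paw volumes measured and radiographs taken. Swelling of the secondary paw was scored.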

Rattus norvegicus [11] = assay: Inhibition of TNFalpha production in rat LPS challenge model at 0.1 mg/kg, po after 24 hrs; format: functional
Mus musculus = assay: Inhibition of TNFalpha production in BALB/c mouse at 0.3 mg/kg up to 24hrs; format: functional
Method in brief: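 Female Balb/c mice aged 12–16 weeks were given compound orally in 0.5% methylcellulose 22.5 h before LPS challenge. They were sacrificed 1.5 h after challenge, and plasma TNF-a was measured by ELISA.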

Rattus norvegicus [12] = species on record: Rattus norvegicus; assay: Inhibition of paw swelling in AIA Lewis rat after 21 days; format: functional; details: 504 h; method in brief: as §2
Rattus norvegicus [13] = assay: Inhibition of paw swelling in AIA Lewis rat at 0.1 mg/kg, po after 21 days; format: functional; details: 504 h; method in brief: as §2
[14] = Oral bioavailability in rhesus macaque; format: ADME, organism-based, Macaca mulatta; details: rhesus monkey, in vivo
[15] = Half life in Sprague-Dawley rat at 1 mg/kg; format: ADME, organism-based; parameters: dose 1 mg/kg; details: in vivo; method in brief: as §1
[16] = Clearance in Sprague-Dawley rat at 1 mg/kg; format: ADME, organism-based; parameters: dose 1 mg/kg; details: in vivo
[17] = Volume of distribution in Sprague-Dawley rat at 1 mg/kg; format: ADME, organism-based; parameters: dose 1 mg/kg; details: in vivo, read-out: Vdss
Rattus norvegicus [18] = assay: Inhibition of paw swelling in AIA Lewis rat at 0.3 mg/kg, po after 21 days; format: functional; details: 504 h; method in brief: as §2
Rattus norvegicus [19] = assay: Inhibition of paw swelling in AIA Lewis rat at 3 mg/kg, po after 21 days; format: functional; details: 504 h; method in brief: as §2
[20] = Volume of distribution in rhesus macaque; format: ADME, organism-based, Macaca mulatta; details: rhesus monkey, in vivo; read-out: Vdss
Rattus norvegicus [21] = assay: Inhibition of TNF-alpha production in rat LPS challenge model at 1 mg/kg, po after 24 hrs; format: functional
Rattus norvegicus [22] = assay: Inhibition of TNF-alpha production in rat LPS challenge model at 0.3 mg/kg, po after 24 hrs; format: functional
[23] = Oral bioavailability in Sprague-Dawley rat; format: ADME, organism-based; details: in vivo; method in brief: as §1
[24] = Cmax in Sprague-Dawley rat at 1 mg/kg; format: ADME, organism-based; parameters: dose 1 mg/kg; details: in vivo; method in brief: as §1
[25] = Clearance in rhesus macaque; format: ADME, organism-based, Macaca mulatta; details: rhesus monkey, in vivo
[26] = Half life in rhesus macaque; format: ADME, organism-based, Macaca mulatta; details: rhesus monkey, in vivo
Rattus norvegicus [27] = assay: Reduction of TNFalpha production in rat LPS challenge model at 10 mg/kg, po after 3 hrs; format: functional; parameters: scale not given: the % may be the effect or the level left

Question: What does the source list for `O=c1ccc2c(-c3ccc(F)cc3F)nccc2n1-c1c(Cl)cccc1Cl`?
Answer: bioavailability [1]: 57%; inhibition in vivo at 3 mg/kg (Rattus norvegicus [2]): 37%; Cmax [3]: 1 µM; inhibition in vivo at 3 mg/kg (Rattus norvegicus [4]): 61%; pIC50 (THP-1): 8.18; half-life [5]: 2 h; inhibition in vivo at 3 mg/kg (Rattus norvegicus [6]): 27%; pIC50 (Blood): 7.00

Question: Which results are given for `CNc1cc2c(ccc(=O)n2-c2c(F)cccc2F)c(-c2ccc(F)cc2F)n1`?
Answer: pIC50 (THP-1): 8.14; pIC50 (Blood): 7.14

Question: What does the source list for `O=c1ccc2c(-c3ccc(F)cc3F)nccc2n1-c1c(F)cccc1F`?
Answer: pIC50 (THP-1): 8.15; pIC50 (Blood): 6.84

Question: What does the source list for `O=c1ccc2c(-c3ccc(F)cc3F)[n+]([O-])ccc2n1-c1c(Cl)cccc1Cl`?
Answer: Cmax [7]: 3.5 µM; bioavailability [8]: 98%; pIC50 (THP-1): 6.70; inhibition in vivo at 3 mg/kg (Rattus norvegicus [6]): 80%; half-life [9]: 9.9 h

Question: With `Nc1cc2c(ccc(=O)n2-c2c(F)cccc2F)c(-c2ccc(F)cc2F)n1` as the compound, how does the inhibition in vivo at 1 mg/kg (Rattus norvegicus [10]) read?
Answer: Its inhibition in vivo at 1 mg/kg is 65%.

Question: What about the inhibition in vivo at 0.1 mg/kg (Rattus norvegicus [11]) of the same compound?
Answer: The inhibition in vivo at 0.1 mg/kg was 53%.

Question: And the inhibition in vivo at 3 mg/kg (Rattus norvegicus [2])?
Answer: The inhibition in vivo at 3 mg/kg was 95%.

Question: What about the inhibition in vivo at 0.3 mg/kg (Mus musculus) of the same compound?
Answer: Its inhibition in vivo at 0.3 mg/kg is over 90%.

Question: And the ED50 (Rattus norvegicus [12])?
Answer: The ED50 was 0.22 mg/kg.

Question: What about the inhibition in vivo at 0.1 mg/kg (Rattus norvegicus [13]) of the same compound?
Answer: The inhibition in vivo at 0.1 mg/kg was 38%.

Question: And the inhibition in vivo at 3 mg/kg (Rattus norvegicus [4])?
Answer: The inhibition in vivo at 3 mg/kg was 97%.

Question: And the bioavailability [14]?
Answer: The bioavailability was 22%.

Question: And the pIC50 (THP-1)?
Answer: The pIC50 was 9.16.

Question: And the half-life [15]?
Answer: Its half-life is 6.5 h.

Question: What about the inhibition in vivo at 3 mg/kg (Rattus norvegicus [6]) of the same compound?
Answer: Its inhibition in vivo at 3 mg/kg is 92%.

Question: What about the clearance [16] of the same compound?
Answer: Its clearance is 1.6 mL/min/kg.

Question: What about the Vd [17] of the same compound?
Answer: Its Vd is 0.9 L/kg.

Question: And the inhibition in vivo at 0.3 mg/kg (Rattus norvegicus [18])?
Answer: The inhibition in vivo at 0.3 mg/kg was 54%.

Question: What about the inhibition in vivo at 3 mg/kg (Rattus norvegicus [19]) of the same compound?
Answer: Its inhibition in vivo at 3 mg/kg is 80%.

Question: And the Vd [20]?
Answer: Its Vd is 0.9 L/kg.

Question: What about the inhibition in vivo at 1 mg/kg (Rattus norvegicus [21]) of the same compound?
Answer: The inhibition in vivo at 1 mg/kg was 79%.

Question: What about the inhibition in vivo at 1 mg/kg (Rattus norvegicus [21]; read-out: Inhibition) of the same compound?
Answer: Its inhibition in vivo at 1 mg/kg is 79%.

Question: What about the inhibition in vivo at 0.3 mg/kg (Rattus norvegicus [22]) of the same compound?
Answer: The inhibition in vivo at 0.3 mg/kg was 75%.

Question: And the bioavailability [23]?
Answer: Its bioavailability is 68%.

Question: What about the Cmax [24] of the same compound?
Answer: The Cmax was 3.5 µM.

Question: What about the clearance [25] of the same compound?
Answer: Its clearance is 1.3 mL/min/kg.

Question: What about the pIC50 (Blood) of the same compound?
Answer: Its pIC50 is 7.47.

Question: What about the half-life [26] of the same compound?
Answer: The half-life was 11.6 h.

Question: With `O=c1ccc2c(-c3ccc(F)cc3F)nc(O)cc2n1-c1c(F)cccc1F` as the compound, how does the pIC50 (THP-1) read?
Answer: Its pIC50 is 8.35.

Question: And the Activity (Rattus norvegicus [27])?
Answer: Its Activity is 70%.

Question: What about the pIC50 (Blood) of the same compound?
Answer: Its pIC50 is 6.92.

Question: Which results are given for `O=c1ccc2c(-c3ccc(F)cc3F)nccc2n1-c1ccccc1Cl`?
Answer: pIC50 (THP-1): 7.39; pIC50 (Blood): 7.06
